Results from ChEMBL document CHEMBL2424582, “Structure-kinetic relationships--an overlooked parameter in hit-to-lead optimization: a case of cyclopentylamines as chemokine receptor 2 antagonists” (J Med Chem, 2013).

How the values were obtained:
[1] = molecular target: T1, C-C chemokine receptor type 2 (Homo sapiens, UniProt P41597); assay: Displacement of [3H]INCB3344 from human CCR2 receptor expressed in human U2OS cell membrane assessed as residence time
Target sequence in this assay (P41597 whole entry, looked up): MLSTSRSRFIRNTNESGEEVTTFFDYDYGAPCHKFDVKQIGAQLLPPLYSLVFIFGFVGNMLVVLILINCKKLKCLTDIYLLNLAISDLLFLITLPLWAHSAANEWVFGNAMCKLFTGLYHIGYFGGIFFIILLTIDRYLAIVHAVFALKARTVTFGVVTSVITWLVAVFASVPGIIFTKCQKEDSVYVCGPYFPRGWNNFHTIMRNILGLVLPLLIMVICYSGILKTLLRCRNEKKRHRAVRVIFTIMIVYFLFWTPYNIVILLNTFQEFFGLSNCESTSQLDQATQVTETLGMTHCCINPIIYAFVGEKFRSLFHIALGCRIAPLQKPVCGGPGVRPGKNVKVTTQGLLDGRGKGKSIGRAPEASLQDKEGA

[2] = molecular target: T1, C-C chemokine receptor type 2; assay: Displacement of [3H]INCB3344 from human CCR2 receptor expressed in human U2OS cell membrane assessed as kinetic rate index at Ki by dual-point competition association assay relative to control
Target sequence in this assay (P41597 whole entry, looked up): as above

[3] = molecular target: T1, C-C chemokine receptor type 2; assay: Displacement of [125I]-CCL2 from human CCR2 receptor expressed in human U2OS cell membranes
Method in brief: (§1)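 Membranes from U2OS cells stably expressing human CCR2 were used in a ¹²⁵I-CCL2 displacement binding assay. The cells were grown at 37 °C, 5% CO₂ in McCoy's 5a with 10% FCS plus G418, hygromycin and zeocin selection. Ki was derived from IC₅₀ by the Cheng–Prusoff equation. Weak binders are reported as percent displacement at 1 μM. n = 3.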
Target sequence in this assay (P41597 whole entry): as the sequence (P41597 whole entry, looked up) above

[4] = molecular target: T1, C-C chemokine receptor type 2; assay: Displacement of [125I]-CCL2 from human CCR2 receptor expressed in human U2OS cell membrane at 1 uM relative to control; assay type: cell membranes
Method in brief: as §1
Target sequence in this assay (P41597 whole entry, looked up): as above

Row | TIME [1] | Ratio [2] | Ki [3] | inhibition [4] | SMILES
1 | 2.25 h |  |  |  | CC(C)[C@]1(C(=O)NCc2cc(C(F)(F)F)cc(C(F)(F)F)c2)CC[C@@H](NC2CCc3cc(Br)ccc32)C1 (single isomer, unassigned; diastereomer 1) [listing 1 of 2 here]
2 |  | 0.6 | 54 nM |  | CC(C)[C@]1(C(=O)NCc2cc(C(F)(F)F)cc(C(F)(F)F)c2)CC[C@@H](NC2CCc3ccc(C#N)cc32)C1 (some centres undefined)
3 | 0.0933 h | 0.6 | 33 nM |  | CC(C)[C@]1(C(=O)NCc2cc(C(F)(F)F)cc(C(F)(F)F)c2)CC[C@@H](NC2CCCc3ccccc32)C1 (some centres undefined)
4 |  | 0.8 | 55 nM |  | Cc1ccc2c(c1)C(N[C@@H]1CC[C@@](C(=O)NCc3cc(C(F)(F)F)cc(C(F)(F)F)c3)(C(C)C)C1)CC2 (some centres undefined)
5 |  |  | 134 nM |  | CC(C)[C@]1(C(=O)NCc2cc(C(F)(F)F)cc(C(F)(F)F)c2)CC[C@@H](NCCCc2ccccc2)C1
6 |  | 0.7 | 3.9 nM |  | COc1cc2c(cc1OC)C(N[C@@H]1CC[C@@](C(=O)NCc3cc(C(F)(F)F)cc(C(F)(F)F)c3)(C(C)C)C1)CC2 (some centres undefined)
7 |  |  | 7.2 nM |  | CC(C)[C@]1(C(=O)NCc2cc(C(F)(F)F)cc(C(F)(F)F)c2)CC[C@@H](NC2CCc3cc(Br)ccc32)C1 (mixture of isomers) [listing 1 of 2 here]
8 | 0.933 h | 1.1 | 18 nM |  | CC(C)[C@]1(C(=O)NCc2cc(C(F)(F)F)cc(C(F)(F)F)c2)CC[C@@H](NC2CCc3cc(Cl)ccc32)C1 (some centres undefined)
9 |  |  |  | 48% | CC(C)[C@]1(C(=O)NCc2cc(C(F)(F)F)cc(C(F)(F)F)c2)CC[C@@H](NC2CCCc3c(Br)cccc32)C1 (some centres undefined)
10 |  |  |  | 0% | CC(C)[C@]1(C(=O)NCc2cc(C(F)(F)F)cc(C(F)(F)F)c2)CC[C@@H](NC2CCCc3c(C(=O)O)cccc32)C1 (some centres undefined)
11 |  |  | 130 nM |  | COc1ccc2c(c1OC)CCC2N[C@@H]1CC[C@@](C(=O)NCc2cc(C(F)(F)F)cc(C(F)(F)F)c2)(C(C)C)C1 (some centres undefined)
12 |  | 0.6 | 6.1 nM |  | COc1ccc2c(c1)CCC2N[C@@H]1CC[C@@](C(=O)NCc2cc(C(F)(F)F)cc(C(F)(F)F)c2)(C(C)C)C1 (some centres undefined)
13 | 0.158 h | 0.7 | 50 nM |  | CC(C)[C@]1(C(=O)NCc2cc(C(F)(F)F)cc(C(F)(F)F)c2)CC[C@@H](NC2CCc3ccccc32)C1 (some centres undefined)
14 |  |  | 2400 nM |  | CC(C)[C@]1(C(=O)NCc2cc(C(F)(F)F)cc(C(F)(F)F)c2)CC[C@@H](NCCc2ccccc2)C1
15 |  |  | 289 nM |  | CC(C)[C@]1(C(=O)NCc2cc(C(F)(F)F)cc(C(F)(F)F)c2)CC[C@@H](NC2CCc3cc(Br)ccc32)C1 (stereo in doubt; 22b) [listing 1 of 2 here]
16 | 0.04 h |  | 6.8 nM |  | CC(C)[C@]1(C(=O)NCc2cc(C(F)(F)F)cc(C(F)(F)F)c2)CC[C@@H](NC2CCOCC2)C1
17 |  |  | 3.6 nM |  | CC(C)[C@]1(C(=O)NCc2cc(C(F)(F)F)cc(C(F)(F)F)c2)CC[C@@H](NC2CCc3cc(Br)ccc32)C1 (single isomer, unassigned; diastereomer 1) [listing 2 of 2 here]

Row | TIME [1] | Ratio [2] | Ki [3] | inhibition [4] | SMILES
18 |  | 0.7 | 29 nM |  | CC(C)[C@]1(C(=O)NCc2cc(C(F)(F)F)cc(C(F)(F)F)c2)CC[C@@H](NC2CCc3cc(O)ccc32)C1 (some centres undefined)
19 |  | 0.8 | 43 nM |  | CC(C)[C@]1(C(=O)NCc2cc(C(F)(F)F)cc(C(F)(F)F)c2)CC[C@@H](NC2CCc3c(N)cccc32)C1 (some centres undefined)
20 | 0.0717 h |  | 31 nM |  | CC(C)[C@]1(C(=O)NCc2cc(C(F)(F)F)cc(C(F)(F)F)c2)CC[C@@H](NC2CCSCC2)C1
21 |  |  |  | 28% | CC(C)[C@]1(C(=O)NCc2cc(C(F)(F)F)cc(C(F)(F)F)c2)CC[C@@H](NC2CCc3ccc(Cl)cc32)C1 (some centres undefined)
22 |  | 0.7 | 27 nM |  | COc1cccc2c1CCCC2N[C@@H]1CC[C@@](C(=O)NCc2cc(C(F)(F)F)cc(C(F)(F)F)c2)(C(C)C)C1 (some centres undefined)
23 |  | 0.6 | 6.3 nM |  | CC(C)[C@]1(C(=O)NCc2cc(C(F)(F)F)cc(C(F)(F)F)c2)CC[C@@H](NC2CCc3cc4c(cc32)OCO4)C1 (some centres undefined)
24 | 1.57 h | 1.1 |  |  | CC(C)[C@]1(C(=O)NCc2cc(C(F)(F)F)cc(C(F)(F)F)c2)CC[C@@H](NC2CCc3cc(Br)ccc32)C1 (mixture of isomers) [listing 2 of 2 here]
25 | 1.28 h |  |  |  | CC(C)[C@]1(C(=O)NCc2cc(C(F)(F)F)cc(C(F)(F)F)c2)CC[C@@H](NC2CCc3cc(Br)ccc32)C1 (stereo in doubt; 22b) [listing 2 of 2 here]
26 |  | 0.8 | 35 nM |  | CC(C)[C@]1(C(=O)NCc2cc(C(F)(F)F)cc(C(F)(F)F)c2)CC[C@@H](NC2CCCc3c(O)cccc32)C1 (some centres undefined)
27 |  |  | 437 nM |  | CC(C)[C@]1(C(=O)NCc2cc(C(F)(F)F)cc(C(F)(F)F)c2)CC[C@@H](NCc2ccccc2)C1
28 |  | 0.8 | 70 nM |  | CC(C)[C@]1(C(=O)NCc2cc(C(F)(F)F)cc(C(F)(F)F)c2)CC[C@@H](NC2CCc3c(C#N)cccc32)C1 (some centres undefined)
29 |  |  |  | 30% | COc1cccc2c1CCC2N[C@@H]1CC[C@@](C(=O)NCc2cc(C(F)(F)F)cc(C(F)(F)F)c2)(C(C)C)C1 (some centres undefined)
30 |  | 0.6 | 86 nM |  | CC(C)[C@]1(C(=O)NCc2cc(C(F)(F)F)cc(C(F)(F)F)c2)CC[C@@H](NC2CCc3c(O)cccc32)C1 (some centres undefined)
31 |  |  |  | 30% | CC(C)[C@]1(C(=O)NCc2cc(C(F)(F)F)cc(C(F)(F)F)c2)CC[C@@H](NC2CCc3cc(F)ccc32)C1 (some centres undefined)
32 | 0.0317 h |  | 110 nM |  | CC(C)[C@]1(C(=O)NCc2cc(C(F)(F)F)cc(C(F)(F)F)c2)CC[C@@H](NC2CCCCC2)C1
33 |  |  |  | 26% | Cc1cccc2c1CCC2N[C@@H]1CC[C@@](C(=O)NCc2cc(C(F)(F)F)cc(C(F)(F)F)c2)(C(C)C)C1 (some centres undefined)
